Source: ChEMBL document CHEMBL1127413, “Cephem sulfones as inactivators of human leukocyte elastase. 5. 7 alpha-Methoxy- and 7 alpha-chloro-1,1-dioxocephem 4-ketones” (J Med Chem, 1994)

Columns and labels:
Neutrophil elastase = target: T1, Neutrophil elastase (Homo sapiens, UniProt P08246); assay: Inhibition constant (steady state) against Human Leukocyte Elastase (HLE)
T1 sequence (P08246 whole entry): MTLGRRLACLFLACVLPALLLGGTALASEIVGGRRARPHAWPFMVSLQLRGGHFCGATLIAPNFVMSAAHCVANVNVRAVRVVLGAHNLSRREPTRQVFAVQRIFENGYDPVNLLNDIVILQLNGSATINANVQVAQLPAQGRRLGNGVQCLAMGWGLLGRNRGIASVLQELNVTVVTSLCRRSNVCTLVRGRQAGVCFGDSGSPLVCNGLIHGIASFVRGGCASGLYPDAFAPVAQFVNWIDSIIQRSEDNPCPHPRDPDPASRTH
Summary of the method: (§1)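 HLE from human sputum, active-site titrated with MeO-Suc-Ala-Ala-Pro-Val-CH2Cl; 1–3 nM active enzyme. […] Substrate and inhibitor concentrations varied to derive kon and Ki(ss).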

[1] = Chemical stability (T1/2 at pH 7.4); type: physicochemical; details: buffer
[2] = target: T2, Neutrophil elastase (Homo sapiens) (UniProt P08246); assay: Tested for the rate constant against Human Leukocyte Elastase (HLE) inactivation; summary of the method: as §1
T2 sequence (whole entry): T1 sequence (P08246 whole entry)

[3] = target: T2, Neutrophil elastase (Homo sapiens); assay: Tested for inhibition of Human Leukocyte Elastase (HLE) in living polymorphonuclear leukocytes; type: cell-based; design: scale not given: the % may be the effect or the level left
Summary of the method: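 Human PMNs from citrated venous blood, 5 × 10^6 cells/mL, exposed to inhibitor (10 μg per mL, in DMSO) for 15 min at 37 °C, then washed three times. Stimulated with cytochalasin B for 5 min, then fMLP for 15 min. Supernatant elastase assayed with N-acetyl-Ala-Ala-Pro-Ala-7-(4-methyl)coumarylamide, 6 h at 25 °C, fluorescence read; DMSO-only controls.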

| Ki ss (Neutrophil elastase) | half-life [1] | k on [2] | Activity [3] | Compound |
| --- | --- | --- | --- | --- |
| 270 nM | 4.1 h | – | – | CC1=C(C(=O)c2ccccc2)N2C(=O)[C@H](Cl)C2S(=O)(=O)[C@@H]1Sc1nnnn1C (some centres not stated) |
| 12 nM | 1.5 h | – | – | CC(=O)OCC1=C(C(=O)c2ccccc2)N2C(=O)[C@H](Cl)C2S(=O)(=O)C1 (some centres not stated) |
| 20 nM | 10 h | – | – | CO[C@H]1C(=O)N2C(C(=O)C(C)(C)C)=C(C)[C@@H](S(=O)(=O)c3ccccc3)S(=O)(=O)C12 (some centres not stated) |
| 4 nM | 3.9 h | – | – | CC(=O)OCC1=C(C(=O)C(C)(C)C)N2C(=O)[C@H](Cl)C2S(=O)(=O)C1 (some centres not stated) |
| 11 nM | 1.1 h | – | – | CCC(=O)C1=C(COC(C)=O)CS(=O)(=O)C2[C@@H](Cl)C(=O)N12 (some centres not stated) |
| 600 nM | < 0.5 h | – | – | CO[C@H]1C(=O)N2C(C(=O)C(C)(C)C)=C(C)[C@@H](OC=O)S(=O)(=O)C12 (some centres not stated) |
| 170 nM | 6.9 h | – | – | COCC1=C(C(=O)C(C)(C)C)N2C(=O)[C@H](Cl)C2S(=O)(=O)C1 (some centres not stated) |
| 140 nM | 1.8 h | – | – | CC(=O)OCC1=C(C(=O)C(C)(C)C)N2C(=O)[C@H](Cl)C2S(=O)(=O)[C@@H]1Sc1nnnn1C (some centres not stated) |
| 1300 nM | 106 h | – | – | CO[C@H]1C(=O)N2C(C(=O)C(C)(C)C)=C(C)CS(=O)(=O)C12 (some centres not stated) |
| 200 nM | 18 h | 1800 M⁻¹ s⁻¹ | – | CO[C@H]1C(=O)N2C(C(=O)N3CCC[C@H]3C(=O)O)=C(COC(C)=O)CS(=O)(=O)C12 (some centres not stated) |
| < 2 nM | 1.2 h | – | – | CO[C@H]1C(=O)N2C(C(=O)C(C)(C)C)=C(COC(=O)c3ccccc3)[C@@H](OC(=O)c3ccccc3)S(=O)(=O)C12 (some centres not stated) |
| 12 nM | 28 h | – | – | CO[C@H]1C(=O)N2C(C(=O)C(C)(C)C)=C(CSc3ccccn3)CS(=O)(=O)C12 (some centres not stated) |
| 130 nM | 2.3 h | – | – | CC1=C(C(=O)c2ccccc2)N2C(=O)[C@H](Cl)C2S(=O)(=O)C1 (some centres not stated) |
| 27 nM | 16 h | – | – | CO[C@H]1C(=O)N2C(C(=O)C(C)(C)C)=C(CSc3nc(=O)c(=O)[nH]n3C)CS(=O)(=O)C12 (some centres not stated) |
| 75 nM | 25 h | – | – | CO[C@H]1C(=O)N2C(C(=O)N3CCCC3)=C(CSc3nc(=O)c(=O)[nH]n3C)CS(=O)(=O)C12 (some centres not stated) |
| 6 nM | 10 h | – | – | CO[C@H]1C(=O)N2C(C(=O)C(C)(C)C)=C(COC(C)=O)[C@@H](Sc3nnnn3C)S(=O)(=O)C12 (some centres not stated) |
| 93 nM | 31 h | – | – | CO[C@H]1C(=O)N2C(C(=O)C(C)(C)C)=C(CSc3nnnn3C)[C@@H](Sc3nnnn3C)S(=O)(=O)C12 (some centres not stated) |
| 100 nM | 0.2 h | – | – | CC(=O)OCC1=C(C(=O)Cc2ccccc2)N2C(=O)[C@H](Cl)C2S(=O)(=O)C1 (some centres not stated) |
| 4 nM | 6.3 h | – | – | CO[C@H]1C(=O)N2C(C(=O)C(C)(C)C)=C(C)[C@@H](OC(C)=O)S(=O)(=O)C12 (some centres not stated) |
| 2700 nM | 26 h | – | – | CO[C@H]1C(=O)N2C(C(=O)c3ccccc3)=C(C)CS(=O)(=O)C12 (some centres not stated) |
| 100 nM | 5.1 h | – | – | CO[C@H]1C(=O)N2C(C(=O)OC(C)(C)C)=C(CSc3ccccn3)CS(=O)(=O)C12 (some centres not stated) |
| 34 nM | 24 h | – | – | CO[C@H]1C(=O)N2C(C(=O)C(C)(C)C)=C(CSc3nnnn3C)CS(=O)(=O)C12 (some centres not stated) |

| Ki ss (Neutrophil elastase) | half-life [1] | k on [2] | Activity [3] | Compound |
| --- | --- | --- | --- | --- |
| 55 nM | 1400 h | – | – | CO[C@H]1C(=O)N2C(C(=O)c3ccccc3)=C(CSc3nnnn3C)[C@@H](Sc3nnnn3C)S(=O)(=O)C12 (some centres not stated) |
| 110 nM | 17 h | – | – | CO[C@H]1C(=O)N2C(C(=O)c3ccccc3)=C(CSc3nnnn3C)CS(=O)(=O)C12 (some centres not stated) |
| < 2 nM | 24 h | – | – | CO[C@H]1C(=O)N2C(C(=O)C(C)(C)C)=C(C)[C@@H](OC(=O)c3ccccc3)S(=O)(=O)C12 (some centres not stated) |
| 380 nM | 5.6 h | – | – | CC1=C(C(=O)C(C)(C)C)N2C(=O)[C@H](Cl)C2S(=O)(=O)C1 (some centres not stated) |
| 12 nM | 0.9 h | – | – | COC(=O)C1=C(COC(C)=O)CS(=O)(=O)C2[C@@H](Cl)C(=O)N12 (some centres not stated) |
| < 2 nM | 13 h | – | – | CO[C@H]1C(=O)N2C(C(=O)C(C)(C)C)=C(C)[C@@H](OC(=O)CCC(=O)c3ccccc3)S(=O)(=O)C12 (some centres not stated) |
| < 2 nM | 54 h | – | – | CO[C@H]1C(=O)N2C(C(=O)C(C)(C)C)=C(C)[C@@H](OC(=O)C(C)(C)C)S(=O)(=O)C12 (some centres not stated) |
| 180 nM | 4.1 h | – | – | CO[C@H]1C(=O)N2C(C(=O)OC(C)(C)C)=C(C)[C@@H](Sc3ccccn3)S(=O)(=O)C12 (some centres not stated) |
| 13 nM | 3.8 h | – | – | CO[C@H]1C(=O)N2C(C(=O)OC(C)(C)C)=C(CSc3nnnn3C)CS(=O)(=O)C12 (some centres not stated) |
| < 2 nM | 0.7 h | – | – | CO[C@H]1C(=O)N2C(C(=O)C(C)(C)C)=C(CSc3nnnn3C)[C@@H](OC(=O)c3ccccc3)S(=O)(=O)C12 (some centres not stated) |
| 2 nM | 7.5 h | – | – | CO[C@H]1C(=O)N2C(C(=O)C(C)(C)C)=C(C)[C@@H](OC(=O)c3ccc(CSc4nc(=O)c(=O)[nH]n4C)cc3)S(=O)(=O)C12 (some centres not stated) |
| 10 nM | 24 h | – | – | CO[C@H]1C(=O)N2C(C(=O)C(C)(C)C)=C(C)[C@@H](Sc3ccccn3)S(=O)(=O)C12 (some centres not stated) |
| 7 nM | 3 h | – | – | Cn1nnnc1SCC1=C(C(=O)C(C)(C)C)N2C(=O)[C@H](Cl)C2S(=O)(=O)C1 (some centres not stated) |
| – | 10 h | – | – | CC(=O)CCC1=C(COC(C)=O)CS(=O)(=O)C2[C@@H](Cl)C(=O)N12 (some centres not stated) |
| – | – | – | 8% | CO[C@H]1C(=O)N2C(C(=O)SCC(NC(=O)OC(C)(C)C)C(=O)OC(c3ccccc3)c3ccccc3)=C(CSc3nnnn3C)CS(=O)(=O)[C@H]12 (some centres not stated) |
| 8 nM | 18 h | – | – | CO[C@H]1C(=O)N2C(C(=O)C(C)(C)C)=C(C)[C@@H](Sc3nnnn3C)S(=O)(=O)C12 (some centres not stated) |
| 26 nM | 21 h | – | – | CO[C@H]1C(=O)N2C(C(=O)C(C)(C)C)=C(C)[C@@H](Sc3nc(=O)c(=O)[nH]n3C)S(=O)(=O)C12 (some centres not stated) |
| 12 nM | 27 h | – | – | CO[C@H]1C(=O)N2C(C(=O)C(C)(C)C)=C(C)[C@@H](Sc3nnc(C)s3)S(=O)(=O)C12 (some centres not stated) |
| 11 nM | 14 h | – | – | CO[C@H]1C(=O)N2C(C(=O)C(C)(C)C)=C(COC(C)=O)CS(=O)(=O)C12 (some centres not stated) |
| 1400 nM | 200 h | – | – | CO[C@H]1C(=O)N2C(C(=O)c3ccccc3)=C(C)[C@@H](Sc3nnnn3C)S(=O)(=O)C12 (some centres not stated) |
| < 2 nM | 33 h | – | – | CO[C@H]1C(=O)N2C(C(=O)C(C)(C)C)=C(C)[C@@H](OC(=O)c3ccc4ccccc4c3)S(=O)(=O)C12 (some centres not stated) |
| 300 nM | 3.2 h | – | – | CC1=C(C(=O)C(C)(C)C)N2C(=O)[C@H](Cl)C2S(=O)(=O)[C@@H]1Sc1nnnn1C (some centres not stated) |
